Measurements as given in PubChem BioAssay AID504354 (Broad Institute, 2011).
Calls of active or inactive are those of the source.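 The calls were made as follows: active = curve reaches 10% of the strong reference activator's caspase signal at or below the top valid tested dose; inactive = signal moves in the opposite direction, or the rest.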

Assay: apoptosis induction in non-primed human MEWO line – cell-based, luminescence, dry powder, set 2, counter-screen for A1 inhibitor project, dose response (AID 504354)
Conditions: MEWO cells (unprimed), caspase-Glo luminescence, 3 h, stronger effect = higher value; at 35 µM unless noted
Method in brief: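 Material – unprimed MEWO cell line expressing A1 · Quantity – 2500 cells per well · Medium – RPMI-1640 growth medium with 10% FBS · Doses – compound delivered into wells by pin transfer · Times – 3 h 37 °C compound exposure, 1 h room-temperature reagent incubation · Measured by – CaspaseGlo luminescence · Evaluation – caspase activity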

SMILES | caspase activation
Cn1c(=O)c([N+](=O)[O-])c(Cl)c2ccccc21 | 4.66% [at 8 µM] (inactive)
Cc1ccc(Sc2c([N+](=O)[O-])c(=O)oc3ccccc23)cc1 | -4.32% (inactive)
Cn1c(=O)c([N+](=O)[O-])c(-n2cnc3ccccc32)c2ccccc21 | 1.87% [at 4.2 µM] (inactive)
Cc1ccc(Sc2cc(=O)n(C)c3ccccc23)cc1 | -6.38% (inactive)
Cn1c(=O)c([N+](=O)[O-])c(Oc2ccccc2)c2ccccc21 | 2.97% [at 0.135 µM] (inactive)
CCOCCCNc1c([N+](=O)[O-])c(=O)n(C)c2ccccc12 | 2.4% (inactive)
CCSc1c([N+](=O)[O-])c(=O)oc2ccccc12 | -0.935% [at 0.26 µM] (inactive)
CCOC(=O)N1CCN(c2c([N+](=O)[O-])c(=O)n(C)c3ccccc23)CC1 | 2.35% (inactive)
O=c1oc2ccccc2c(Sc2ccccc2)c1[N+](=O)[O-] | -5.15% (inactive)
Cc1ccc(Sc2c([N+](=O)[O-])c(=O)n(C)c3ccccc23)cc1 | 2.38% (inactive)
O=c1oc2ccccc2c(Nc2cc(Cl)cc(Cl)c2)c1[N+](=O)[O-] | -1.06% [at 8 µM] (inactive)
O=c1oc2ccccc2c(N2CCCCC2)c1[N+](=O)[O-] | -1.32% [at 16 µM] (inactive)
O=c1oc2ccccc2c(Cl)c1[N+](=O)[O-] | -4.52% [at 16 µM] (inactive)
Cn1c(=O)c([N+](=O)[O-])c(Nc2ccc(Cl)cc2)c2ccccc21 | 1.87% [at 1 µM] (inactive)
Cc1ccc(Nc2c([N+](=O)[O-])c(=O)oc3ccccc23)cc1 | 1.87% [at 2.1 µM] (inactive)
Cc1ccc(Nc2c([N+](=O)[O-])c(=O)n(C)c3ccccc23)cc1 | 1.4% [at 1 µM] (inactive)
O=[N+]([O-])c1cnc2ccccc2c1Sc1ccccc1 | 5.29% [at 16 µM] (inactive)
O=C(Oc1cccc(/C=N/Nc2nc(Nc3ccccc3)nc(N3CCOCC3)n2)c1)c1ccco1 | 2.6% [at 16 µM] (inactive)
Cc1ccc(Sc2c([N+](=O)[O-])cnc3ccccc23)cc1 | 6.63% [at 16 µM] (inactive)
CN1C(=O)C(C)(C)N(Cc2ccccc2)c2ccccc21 | 0.935% [at 2.1 µM] (inactive)
